Source: PubChem BioAssay
The source made the active and inactive calls.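 Rule for the calls, unless noted: active = inhibition of the reporter signal at or above 50%; inactive = inhibition below 50%.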

Key:
[1] = inhibitors of TNFa-induced NFkB p65 translocation, primary screen, imaging, HUVEC, MLSMR starter and 10KST1 sets (AID 438;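 active = inhibition above 20% together with a positive visual image hit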;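 note: compound added about 3h40 before a 20 min TNFalpha stimulation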;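 for inhibition: signal is the nuclear over cytoplasmic p65 intensity ratio per well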); conditions: HUVEC TNFa-induced p65 nuclear translocation; cell count: measured here: nuclei count (cytotoxicity indicator), at 2.08 µM; inhibition: at 2 µM, stronger effect = higher value, 0% TNFa-plus-vehicle, 100% no-TNFa wells
[2] = inhibitors of mutant huntingtin aggregation, primary screen, imaging, exon1htt(103Q)mCFP cells, high-content imaging (AID 483;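 active = visual image review flags a hit and inhibition of aggregation exceeds 20%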;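 note: compound exposure lasted 3 days before fixation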;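 for nuclei count: percent of the per-plate median nuclei count of sample wells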); conditions: exon1htt(103Q)mCFP cell line, aggregate imaging, at 2 µM; inhibition of aggregation: stronger effect = higher value; nuclei count: measured here: cell count, toxicity
[3] = inhibitors of E-selectin induction by TNFa, primary screen, imaging, HUVEC, immunofluorescence, MLSMR starter and 10KST1 sets (AID 487;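 active = visually confirmed hit in the image check and inhibition above 20%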;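 for inhibition: signal is fraction of cell area covered by stained E-selectin grains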;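 for nuclei count: 100% = median nuclei count of all wells on the same plate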); conditions: HUVEC TNFalpha-induced E-selectin immunofluorescence imaging, at 2 µM; inhibition: stronger effect = higher value; nuclei count: measured here: cell number, toxicity
[4] = molecular target: Voltage-gated potassium channel subunit beta-2 (Rattus norvegicus) (UniProt P62483); assay: KvBeta enzyme negative modulators, primary screen, biochemical, NADPH fluorescence (AID 622;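 active = fluorescence slope higher than the sample average by over 3 SD, cut at about -0.22 in these data, passing the limit was not always enough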;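 note: slope of raw intensity against log time taken from 70 to 1610 s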); conditions: recombinant KvBeta, 4-cyanobenzaldehyde reduction, at 10 µM, stronger effect = higher value
[5] = molecular target: Voltage-gated potassium channel subunit beta-2 (Rattus norvegicus) (UniProt P62483); assay: KvBeta positive modulators, primary screen, biochemical, NADPH fluorescence (AID 623;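 active = NADPH fluorescence slope more negative than the mean of all samples by about 3 SD, 99.7% confidence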;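 note: fluorescence intensity change per second fitted from 20 to 320 s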); conditions: Recombinant KvBeta, NADPH fluorescence decrease slope, 10 min; at 10 µM; stronger effect = lower value
[6] = molecular target: Muscarinic acetylcholine receptor M4 (Homo sapiens) (UniProt P08173); assay: compounds altering M4/GIRK thallium flux, either direction, primary screen, M4 allosteric agonist project, cell-based, HEK293 M4/GIRK, BTC-AM (AID 625;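 active = fluorescence slope after compound addition differing from the mean of all tested samples at 99.7% confidence, mostly higher but some lower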;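 note: thallium influx through GIRK channels coupled to M4 in HEK293 cells with BTC-AM dye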); conditions: at 10 µM, actives lie on both sides
Outline: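 Material – HEK293 cells with M4 receptor and GIRK channels · Buffer or medium – pH 7.3 thallium assay buffer · Doses – one dose, 10 µM final · Timing – cells overnight at 37 °C, BTC-AM loading 1 h, reads 2 min total · Measured by – kinetic fluorescence with BTC-AM dye · Controls – carbachol and DMSO controls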

[7] = inhibitors of Sendai virus-induced IRF3 signaling, primary screen, TLR/RLR signaling modifier project, cell-based, Sendai virus stimulus, luciferase, 10K MLSCN set (AID 602276;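 active = inhibition at or above 50% at 10 µM; inactive = inhibition below 50%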;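 note: firefly luciferase from ISG56 promoter only with Renilla not read in this screen; 0% = Sendai virus plus DMSO and 100% = medium plus DMSO without virus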); conditions: HEK293 RL24 IRF3 luciferase reporter, at 10 µM, stronger effect = higher value
[8] = inhibitors of poly I:C-induced TLR3 signaling, primary screen, cell-based, poly I:C stimulus, luciferase, 10K MLSCN set (AID 602277); conditions: HEK293-TLR3 RL24 IRF3 luciferase reporter, at 10 µM, stronger effect = higher value

Chain of Voltage-gated potassium channel subunit beta-2 (Rattus norvegicus) (P62483 whole entry, looked up): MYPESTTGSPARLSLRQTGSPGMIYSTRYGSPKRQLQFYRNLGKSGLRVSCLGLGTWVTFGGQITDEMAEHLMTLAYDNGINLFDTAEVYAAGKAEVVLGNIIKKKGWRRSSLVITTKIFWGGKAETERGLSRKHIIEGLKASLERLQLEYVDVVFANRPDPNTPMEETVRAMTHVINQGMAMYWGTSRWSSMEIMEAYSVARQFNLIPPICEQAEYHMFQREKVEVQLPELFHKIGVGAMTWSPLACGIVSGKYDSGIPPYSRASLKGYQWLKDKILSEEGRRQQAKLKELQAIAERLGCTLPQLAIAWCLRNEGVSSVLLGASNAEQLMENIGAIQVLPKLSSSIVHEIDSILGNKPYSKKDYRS
Chain of Muscarinic acetylcholine receptor M4 (Homo sapiens) (P08173 whole entry, looked up): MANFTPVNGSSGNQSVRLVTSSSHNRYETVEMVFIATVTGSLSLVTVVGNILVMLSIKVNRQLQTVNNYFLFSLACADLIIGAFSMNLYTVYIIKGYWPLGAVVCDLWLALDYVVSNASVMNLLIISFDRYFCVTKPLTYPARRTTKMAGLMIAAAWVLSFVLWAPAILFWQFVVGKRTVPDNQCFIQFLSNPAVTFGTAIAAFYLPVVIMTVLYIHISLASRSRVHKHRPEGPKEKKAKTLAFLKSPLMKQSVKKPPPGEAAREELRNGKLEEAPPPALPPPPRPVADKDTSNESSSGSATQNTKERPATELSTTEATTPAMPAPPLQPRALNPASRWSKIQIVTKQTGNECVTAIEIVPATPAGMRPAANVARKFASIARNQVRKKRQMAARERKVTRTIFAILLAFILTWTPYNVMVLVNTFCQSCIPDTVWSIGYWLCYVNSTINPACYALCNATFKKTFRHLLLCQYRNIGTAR

| SMILES | cell count [1] | inhibition [1] | inhibition of aggregation [2] | nuclei count [2] | inhibition [3] | nuclei count [3] | fluorescence slope [4] | NADPH fluorescence slope [5] | fluorescence slope [6] | inhibition [7] | inhibition [8] |
| --- | --- | --- | --- | --- | --- | --- | --- | --- | --- | --- | --- |
| O=S(=O)(c1ccccc1)N1CCN(C2CCCCCCC2)CC1 | 221 | 9.7% (inactive) | 9% (inactive) | 80.6% | -53.1% (inactive) | 148% | -0.479 (inactive) | -1.1e-05 (inactive) | 0.00309 (inactive) | -8.03% (inactive) | -10% (inactive) |
| CCCC(=O)Nc1ccccc1NC(=O)CN(C)S(=O)(=O)c1ccc(C)cc1 | 182 | -6.3% (inactive) | -6.6% (inactive) | 81.6% | 20.2% (inactive) | 83.4% | -0.56 (inactive) | -3e-05 (inactive) | 0.00633 (inactive) | 1.42% (inactive) | 11.1% (inactive) |
| Cc1ccc(S(=O)(=O)N(C)c2ccc(OCC(=O)OCc3c(C)noc3C)cc2)cc1 | 455 | -15.1% (inactive) | 8.4% (inactive) | 146% | -15.8% (inactive) | 108% | -0.583 (inactive) | -3.3e-05 (inactive) | 0.00507 (inactive) | 5.73% (inactive) | 14.5% (inactive) |
| CCCCC(=O)Nc1nn(CCC)c2nc3ccccc3cc12 | 363 | 4.2% (inactive) | -14.8% (inactive) | 108% | -44.8% (inactive) | 116% | -0.568 (inactive) | -3.3e-05 (inactive) | 0.00381 (inactive) | 10.1% (inactive) | -0.131% (inactive) |
| O=C1CCC(=O)N1OCCCCOc1ccccc1 | 692 | 3.7% (inactive) | -1.2% (inactive) | 105% | 7.8% (inactive) | 106% | -0.421 (inactive) | 3.2e-05 (inactive) | 0.00701 (inactive) | 15.8% (inactive) | 18% (inactive) |
| N#CC(C(=O)CCN1C(=O)C2CC=CCC2C1=O)c1nc2ccccc2[nH]1 (stereo unspecified) | 286 | -5.7% (inactive) | 4.5% (inactive) | 93.8% | -88.1% (inactive) | 123% | -0.524 (inactive) | 5.4e-05 (inactive) | 0.00584 (inactive) | 18.4% (inactive) | 17.1% (inactive) |
| Oc1ccc(N2CCN(C(c3cccnc3)c3nnnn3Cc3ccccc3)CC2)cc1 (stereo unspecified) | 612 | 1.4% (inactive) | -2.4% (inactive) | 118% | -71.6% (inactive) | 113% | -0.468 (inactive) | -0.000313 (inactive) | 0.0054 (inactive) | 9.52% (inactive) | -11.5% (inactive) |
| Cc1cc(C)c2c(=O)[nH]c(=O)n(Cc3ccccc3)c2n1 | 303 | 20% (inactive) | -9.7% (inactive) | 114% | 0.6% (inactive) | 103% | -0.53 (inactive) | 2.6e-05 (inactive) | 0.00637 (inactive) | 16.5% (inactive) | 27.4% (inactive) |
| O=C(NCc1ccc(Cl)cc1)c1ccc(COCC(F)(F)F)o1 | 702 | -3.9% (inactive) | -3.7% (inactive) | 91.3% | -28.9% (inactive) | 101% | -0.421 (inactive) | -0.00041 (inactive) | 0.00521 (inactive) | -1.43% (inactive) | -15.5% (inactive) |
| Cc1c(NC(=O)C2CCCNC2=O)c(=O)n(-c2ccccc2)n1C (stereo unspecified) | 394 | -2.2% (inactive) | -1.6% (inactive) | 101% | -36.5% (inactive) | 106% | -0.495 (inactive) | 3.2e-05 (inactive) | 0.00472 (inactive) | 11.5% (inactive) | 6.36% (inactive) |
| COc1ccccc1CNS(=O)(=O)c1cccc(S(=O)(=O)N2CCOCC2)c1 | 676 | 25.1% (inactive) | 7.8% (inactive) | 116% | 19.5% (inactive) | 117% | -0.401 (inactive) | 2.6e-05 (inactive) | 0.00588 (inactive) | 10.7% (inactive) | 19.2% (inactive) |
| CCC(C)c1ccc(NC(=O)C2CC2)cc1 (stereo unspecified) | 466 | -11.6% (inactive) | -13.6% (inactive) | 110% | -74.9% (inactive) | 118% | -0.569 (inactive) | -4.3e-05 (inactive) | 0.00602 (inactive) | -20.4% (inactive) | -80.1% (inactive) |
| O=C(Cn1c(SCC(=O)N2CCCc3ccccc32)nc2ccccc21)N1CCCC1 | 723 | -5.1% (inactive) | -15.7% (inactive) | 107% | -126% (inactive) | 124% | -0.458 (inactive) | -3.6e-05 (inactive) | 0.00587 (inactive) | 1.52% (inactive) | 20.1% (inactive) |
| CC1Oc2ccccc2N(CC(=O)N(Cc2ccccc2)Cc2ccccn2)C1=O (stereo unspecified) | 640 | -12.1% (inactive) | -1.2% (inactive) | 106% | 81.9% (active) | 112% | -0.297 (inactive) | -8.9e-06 (inactive) | 0.00604 (inactive) | -6.61% (inactive) | -7.77% (inactive) |
| Cc1nnc(C)n1/N=C/c1cccc(Oc2ccccc2)c1 | 344 | -0.6% (inactive) | 0.1% (inactive) | 102% | -5.9% (inactive) | 106% | -0.462 (inactive) | 1.6e-05 (inactive) | 0.00567 (inactive) | 21.3% (inactive) | 31.8% (inactive) |
| CN(C)S(=O)(=O)n1cnc(-c2ccccc2)c1-c1ccccc1 | 382 | 2.8% (inactive) | 10.1% (inactive) | 100% | -26.1% (inactive) | 107% | -0.497 (inactive) | -9.7e-06 (inactive) | 0.00475 (inactive) | 11.2% (inactive) | 20.5% (inactive) |
| Cc1cc(=O)[nH]c2c1cnn2Cc1ccccc1 | 270 | 3.9% (inactive) | 13.6% (inactive) | 79.2% | -37.7% (inactive) | 104% | -0.483 (inactive) | -6.1e-05 (inactive) | 0.00447 (inactive) | 13.7% (inactive) | 15.7% (inactive) |
| Cc1cc(NC(=O)CSc2nc3ccsc3c(=O)n2NC(=O)c2ccccc2)no1 | 317 | -1.2% (inactive) | -4.7% (inactive) | 102% | -234% (inactive) | 117% | -0.449 (inactive) | 9e-05 (inactive) | 0.00651 (inactive) | -39.7% (inactive) | -61.1% (inactive) |
| COC(=O)CCN1CCC(C(N)=O)CC1 | 336 | -6.3% (inactive) | -4.2% (inactive) | 107% | -132% (inactive) | 129% | -0.437 (inactive) | 6.8e-05 (inactive) | 0.00663 (inactive) | 1.78% (inactive) | 6.83% (inactive) |
| CC1CCN(C(=O)CSc2nnc(-c3cccnc3)n2C2CCCCC2)CC1 | 463 | -5.1% (inactive) | 6.5% (inactive) | 121% | -34.6% (inactive) | 134% | -0.471 (inactive) | -2.5e-05 (inactive) | 0.00469 (inactive) | 18.4% (inactive) | 16.9% (inactive) |
| CCOC(=O)CSc1nc(C)c(C(=O)OCC)s1 | 392 | 4% (inactive) | -6.8% (inactive) | 106% | -18.1% (inactive) | 137% | -0.556 (inactive) | -1.9e-05 (inactive) | 0.00612 (inactive) | 7.74% (inactive) | 15.6% (inactive) |
| CC1Cc2ccccc2N1C(=O)Cc1cccs1 (stereo unspecified) | 275 | -3.1% (inactive) | 33.8% (inactive) | 74.7% | 18.4% (inactive) | 93.7% | -0.504 (inactive) | -3.6e-05 (inactive) | 0.00407 (inactive) | 7.14% (inactive) | -1.13% (inactive) |
| CCOC(=O)N1CCN(C(=O)c2ccc(N3C(=O)CCC3=O)cc2)CC1 | 503 | -1.2% (inactive) | 0.2% (inactive) | 108% | 15.8% (inactive) | 68.3% | -0.266 (inactive) | -2.7e-05 (inactive) | 0.00679 (inactive) | -5.15% (inactive) | 18.1% (inactive) |
| Cc1cc(-c2ccccc2)nc2cc(C(N)=O)nn12 | 331 | -5.5% (inactive) | 14.7% (inactive) | 86.6% | -129% (inactive) | 116% | -0.424 (inactive) | -2.5e-05 (inactive) | 0.0052 (inactive) | 15.9% (inactive) | 13.7% (inactive) |
| O=C(CP(=O)(c1ccccc1)c1ccccc1)N1CCCCC1 | 378 | 6.6% (inactive) | -16% (inactive) | 105% | -29.8% (inactive) | 107% | -0.528 (inactive) | -1.9e-05 (inactive) | 0.00576 (inactive) | 18% (inactive) | 22.1% (inactive) |
| CCN(CC)c1ccc2c(c1)CCCN2 | 669 | 6.8% (inactive) | 2.8% (inactive) | 91% | -36.1% (inactive) | 126% | -0.559 (inactive) | 3.7e-05 (inactive) | 0.00991 (inactive) | 8.33% (inactive) | 1.7% (inactive) |
